# Compound activity: PubChem BioAssay, Johns Hopkins Ion Channel Center
# This is a sample that favours compounds with a hit; in the whole collection about 3.8% have one here.
# hERG protect: hERG rescue from dofetilide block, primary screen, cell-based, CHO-hERG, FluxOR thallium flux, dofetilide IC70; dofetilide IC70 present; 0.51% of 310,000 active; AID 1511, 2009; activation (rescue from dofetilide block), less the hit threshold, % at 10 µM;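 active means activation above the mean of controls blocked by dofetilide plus 5 SD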;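 further: thallium influx through hERG after potassium depolarization seen as dye fluorescence rise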
# KCNK9 inh-1: KCNK9 potassium channel inhibitors, primary screen, HEK293 cells, thallium flux. 1.2% of 310,000 active. FluxOR thallium flux fluorescence; stronger effect = lower value. Potassium channel subfamily K member 9 (Homo sapiens), Q9NPC2. B-score at 10 µM;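 active means ratio B-score over 3 SD below the library mean, with starting fluorescence within 5 SD of its mean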;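 further: negative B-score means less thallium flux so channel inhibition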
# KCNQ1 pot: potentiators or activators of KCNQ1 channel, primary screen, cell-based, thallium flux, high-throughput | CHO-K1 KCNQ1, thallium flux FluxOR fluorescence; stronger effect = higher value | B-score at 10 µM | 0.35% of 310,000 active;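 active means fluorescence ratio B-score, a plate-corrected score, at least three library SD, with initial intensity B-score within 5 SD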
#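 assay system = CHO-K1 cells stably expressing KCNQ1 | medium = assay buffer, equal DMSO in all wells | timing = 37 °C overnight plating, 90-min dark dye load, 20-min compound pretreatment | measured by = kinetic FluxOR thallium fluorescence, 10-s 1-Hz baseline, 110-s post-stimulus read | measure = fluorescence change relative to baseline, converted to B score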
# KCNQ1 inh: inhibitors of human KCNQ1 channel, primary screen, cell-based, thallium flux, high-throughput. CHO-K1 KCNQ1, FluxOR thallium flux fluorescence; stronger effect = higher value. B-score at 10 µM. 1.3% of 310,000 active. AID 2642, 2010;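 active means compounds whose thallium flux B-score, printed positive for inhibition, exceeds three library SD while starting fluorescence stays within three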;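 further: channel opened by potassium depolarization with thallium stimulus after 20 min compound exposure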
# Kir21 block: inhibitors of mouse Kir2.1 inward-rectifier potassium channel. HEK293-Kir2.1, FluxOR thallium flux fluorescence; stronger effect = lower value. B-score at 10 µM. 0.85% of 310,000 active;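 active means fluorescence ratio B-score at or below minus 3 SD of library scores, with starting-brightness B-score within 2 SD, cut at about -4.2 in these data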;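 further: channel flux triggered by added potassium and thallium sulfate stimulus; B-score of peak minus minimum fluorescence over baseline after thallium stimulus; more negative B-score means stronger Kir2.1 block with less thallium influx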
# KCNK3 inh: human KCNK3 channel inhibitors, primary screen, CHO cells, FluxOR thallium flux, B-score | Potassium channel subfamily K member 3 (Homo sapiens), O14649 | FluxOR fluorescence; stronger effect = lower value | B-score at 10 µM | 0.84% of 340,000 active;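 active means B-score under library mean minus 4 SD, starting fluorescence ratio at most library mean plus 5 SD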;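 further: more negative B-score means stronger inhibition of thallium flux through KCNK3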
# hERG inh: hERG channel inhibition, counter-screen for Kir2.1 inhibitor project, cell-based, thallium flux; shares compounds with Kir21 block; hERG-expressing cells; inhibition, % at 10 µM; 20% of 320 active;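 further: host cells are CHO cells stably expressing hERG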
# KCNK9 inh-2: KCNK9 channel inhibition, selectivity assay for Kir2.1 inhibitor project, cell-based; inhibition, % at 10 µM; 5% of 320 active; AID 2329, 2010; shares compounds with Kir21 block; KCNK9-expressing cells, ion flux inhibition
# Kir2-1 patch inh: mouse Kir2.1 channel blockers, Kir2.1 inhibitor project, cell-based, secondary, automated electrophysiology; 71% of 320 active; inhibition, % at 25 µM; AID 463252, 2010; Kir2.1 cells, automated patch-clamp current inhibition; shares compounds with Kir21 block
# Hits are given with their value; – = inactive; · = not tested or not shown. Unless noted, how the calls were made is not given here.
SMILES,hERG protect,KCNK9 inh-1,KCNQ1 pot,KCNQ1 inh,Kir21 block,KCNK3 inh,hERG inh,KCNK9 inh-2,Kir2-1 patch inh
Cc1ccn2c(C(=O)CSc3ccc(Cl)cc3)c(C)nc2c1,–,–,–,–,–,–,·,·,·
CCc1nc(C)cn1S(=O)(=O)c1cc(Cl)c(OC)cc1Cl,–,–,–,–,-10,–,–,–,51%
COc1ccc(CN(C)CC(O)COC(c2ccccc2)c2ccccc2)c(OC)c1OC (centres undefined),–,–,–,–,-5.95,–,69.0%,–,–
CCN1CCN(C(=O)c2ccc(COc3ccc(Cl)cc3)o2)CC1,–,–,–,–,–,–,·,·,·
COc1cc(C(=O)NCC(=O)NCC(c2ccco2)N2CCCCC2)cc(OC)c1OC (centres undefined),·,·,·,·,·,–,·,·,·
C=C1C[C@H](O[C@@H]2O[C@H](CO)[C@@H](O)[C@H](O)[C@H]2O)[C@@H]2[C@H](OC(=O)[C@H]2C)[C@H]2[C@H](C)[C@H](O)C[C@@H]12,·,·,·,·,·,–,·,·,·
O=S(=O)(c1ccccc1F)N1CCCc2ccccc21,–,–,–,–,-6.1,–,–,–,32%
COC(=O)C1=C(C)N(Cc2ccccc2)C(=NCCc2ccccn2)N[C@H]1c1cccc(F)c1,–,–,–,–,-6.7,–,–,–,3.0%
O=S(=O)(NCc1csc(-c2cccs2)n1)c1ccc(Cl)cc1,–,–,–,–,-11,–,–,–,22%
C=CCNc1nc(NCc2ccccc2)c(C#N)c2c1CN(C)CC2,–,–,–,–,-6.8,–,64%,–,1.6%
Cc1cccc(-c2cc(C(=O)Nc3ccncc3)c3ccccc3n2)c1,–,–,–,–,–,–,·,·,·
CCOc1ccc(CN2CCC(Cc3ccccc3)CC2)cc1,–,–,–,–,-5.8,–,68%,–,49%
O=C(C[C@@H]1C/C=C\C[C@@H](Cc2ccc(F)cc2)C(=O)OCCNC1=O)N[C@H](CO)Cc1ccccc1,·,·,·,·,·,–,·,·,·
Cc1csc(CN(C)C(=O)CC2C(=O)NCCN2Cc2ccc(Cl)c(F)c2)n1 (centres undefined),–,–,–,–,–,–,·,·,·
CN(C)CCOCCOc1ccc(Cl)cc1C(C)(C)C,–,–,–,–,-6.05,–,47.0%,–,36.9%
COc1ccc(CCNCC(O)COc2ccc(OC)cc2C(C)(C)C)cc1 (centres undefined),–,–,–,–,-6.2,–,61%,–,–
CN(C)c1ccc(C(=O)c2ccc(O)cc2O)cc1,–,–,–,–,–,–,–,–,–
Cc1ccc(S(=O)(=O)CCCS(=O)(=O)c2ccc(C)cc2)cc1,–,–,–,–,-5.72,–,–,–,17.3%
CSc1ccc(S(=O)(=O)NC(C)c2ccccc2)cc1 (centres undefined),–,–,–,–,-7.26,–,–,–,63.1%
CCOc1ccc(C(=O)Nc2ccc(NC(=O)c3ccccc3)cc2)cc1Br,–,–,–,–,–,–,·,·,·
COc1ccc(CNC(=O)COC(=O)c2ccc(S(=O)(=O)NCc3ccco3)cc2)cc1,·,·,·,·,·,–,·,·,·
COc1ccc(CNCC(O)COc2ccc(C)cc2[N+](=O)[O-])cc1 (centres undefined),–,–,–,–,-8.7,–,–,–,61%
